Measurements published in ChEMBL document CHEMBL1143835, “Antipropionibacterial activity of BAL19403, a novel macrolide antibiotic” (2007).
In brackets after ≈: the same amount, converted by molar mass.

Experiments:
Cutibacterium acnes [1] = experiment: Antibacterial activity against drug-resistant Propionibacterium acnes EG7NS after 72 hrs; format: functional
In short: (§1)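 MBC for P. acnes followed MIC assays by standard methodology. Samples were plated on Wilkins-Chalgren agar, incubated anaerobically in GENbox jars at 35 to 37°C, and examined for growth after 72 h.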

Staphylococcus aureus [2] = experiment: Antibacterial activity against methicillin-resistant Staphylococcus aureus after 20 to 24 hrs by broth microdilution method
[3] = tested on: Corynebacterium diphtheriae; experiment: Antibacterial activity against Corynebacterium diphtheriae after 48 hrs by broth microdilution method; format: functional
In short: (§2)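 Broth microdilution per CLSI in cation-adjusted Mueller-Hinton broth supplemented with 0.5% (vol/vol) Tween 80. Plates incubated at 35°C in ambient air for 44 to 48 h, then read visually. MICs in μg/ml; a geometric mean MIC was calculated across the corynebacterial strains.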

Cutibacterium acnes [4] = experiment: Antibacterial activity against drug-resistant Propionibacterium acnes P429:1 (SC) after 48 hrs by broth microdilution method; format: functional
In short: (§3)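 Broth microdilution MIC in Wilkins-Chalgren broth without lysed horse blood, following CLSI anaerobe guidelines. Plates were held in anaerobic jars with atmosphere generators (O2 <0.1% by 2.5 h, CO2 >15% by 24 h) at 35 to 37°C for 48 h. Growth was read with an illuminated plate reader and magnifying mirror.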

Cutibacterium acnes [5] = experiment: Antibacterial activity against drug-resistant Propionibacterium acnes OK8/97 after 48 hrs by broth microdilution method; format: functional; in short: as §3
Cutibacterium acnes [6] = experiment: Antibacterial activity against drug-resistant Propionibacterium acnes P95 after 72 hrs; format: functional; in short: as §1
[7] = Antibacterial activity against Streptococcus dysgalactiae subsp. dysgalactiae after 48 hrs by broth microdilution method; format: functional
Cutibacterium acnes [8] = experiment: Antibacterial activity against drug-resistant Propionibacterium acnes SW54EA after 48 hrs by broth microdilution method; format: functional; in short: as §3
Cutibacterium acnes [9] = experiment: Antibacterial activity against drug-resistant Propionibacterium acnes GE4E after 72 hrs; format: functional; in short: as §1
Cutibacterium acnes [10] = experiment: Antibacterial activity against drug-resistant Propionibacterium acnes EG7NS after 48 hrs by broth microdilution method; format: functional; in short: as §3
Cutibacterium acnes [11] = experiment: Antibacterial activity against drug-resistant Propionibacterium acnes SW11 after 48 hrs by broth microdilution method; format: functional; in short: as §3
[12] = tested on: Streptococcus equi subsp. zooepidemicus; experiment: Antibacterial activity against Streptococcus equi subsp. zooepidemicus after 48 hrs by broth microdilution method; format: functional
Cutibacterium acnes [13] = experiment: Antibacterial activity against drug-resistant Propionibacterium acnes SW10 after 48 hrs by broth microdilution method; format: functional; in short: as §3
Cutibacterium acnes [14] = experiment: Antibacterial activity against drug-resistant Propionibacterium acnes GE4E after 48 hrs by broth microdilution method; format: functional; in short: as §3
Cutibacterium acnes [15] = experiment: Antibacterial activity against drug-resistant Propionibacterium acnes SW26 after 48 hrs by broth microdilution method; format: functional; in short: as §3
Cutibacterium acnes [16] = experiment: Antibacterial activity against drug-resistant Propionibacterium acnes FG7E after 48 hrs by broth microdilution method; format: functional; in short: as §3
Staphylococcus aureus [17] = experiment: Antibacterial activity against methicillin-susceptible Staphylococcus aureus after 48 hrs by broth microdilution method; format: functional
Cutibacterium acnes [18] = experiment: Antibacterial activity against drug-resistant Propionibacterium acnes P429:1 (BC) after 48 hrs by broth microdilution method; format: functional; in short: as §3
Cutibacterium acnes [19] = experiment: Antibacterial activity against drug-resistant Propionibacterium acnes EG3NS after 48 hrs by broth microdilution method; format: functional; in short: as §3
Cutibacterium acnes [20] = experiment: Antibacterial activity against drug-resistant Propionibacterium acnes SW3CD after 72 hrs; format: functional; in short: as §1
Cutibacterium acnes [21] = experiment: Antibacterial activity against drug-resistant Propionibacterium acnes P425:1 after 48 hrs by broth microdilution method; format: functional; in short: as §3
Cutibacterium acnes [22] = experiment: Antibacterial activity against drug-resistant Propionibacterium acnes SP64E after 48 hrs by broth microdilution method; format: functional; in short: as §3
[23] = tested on: Propionibacterium granulosum; experiment: Antibacterial activity against drug-resistant Propionibacterium granulosum QK6/92 after 48 hrs by broth microdilution method
Cutibacterium acnes [24] = experiment: Antibacterial activity against drug-resistant Propionibacterium acnes P401:5 after 48 hrs by broth microdilution method; format: functional; in short: as §3
[25] = tested on: Corynebacterium minutissimum; experiment: Antibacterial activity against Corynebacterium minutissimum after 48 hrs by broth microdilution method; format: functional; in short: as §2
Cutibacterium acnes [26] = experiment: Antibacterial activity against drug-resistant Propionibacterium acnes GE46EB after 48 hrs by broth microdilution method; format: functional; in short: as §3
Cutibacterium acnes [27] = experiment: Antibacterial activity against drug-resistant Propionibacterium acnes P:413 after 48 hrs by broth microdilution method; format: functional; in short: as §3
[28] = tested on: Propionibacterium granulosum; experiment: Antibacterial activity against drug-resistant Propionibacterium granulosum NCTC-11865 after 48 hrs by broth microdilution method; format: functional; settings: Cutibacterium granulosum, NCTC-11865, 48 h; in short: as §3
Cutibacterium acnes [29] = experiment: Antibacterial activity against drug-resistant Propionibacterium acnes P322:2 after 48 hrs by broth microdilution method; format: functional; in short: as §3
Cutibacterium acnes [30] = experiment: MBC/MIC ratio of Propionibacterium acnes SW101T; format: functional
In short: (§4)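 MIC by CLSI broth microdilution in Wilkins-Chalgren broth in anaerobic jars (O2 <0.1%, CO2 >15%), read after 48 h at 35–37°C on an illuminated plate reader. For MBC, samples were plated onto Wilkins-Chalgren agar and incubated anaerobically for 72 h at 35–37°C before growth was scored.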

Cutibacterium acnes [31] = experiment: Antibacterial activity against drug-resistant Propionibacterium acnes SW101T after 48 hrs by broth microdilution method; format: functional; in short: as §3
[32] = tested on: Staphylococcus epidermidis; experiment: Antibacterial activity against Staphylococcus epidermidis after 48 hrs by broth microdilution method; format: functional
Cutibacterium acnes [33] = experiment: Antibacterial activity against drug-resistant Propionibacterium acnes SW16 after 48 hrs by broth microdilution method; format: functional; in short: as §3
Streptococcus pyogenes = experiment: Antibacterial activity against Streptococcus pyogenes after 20 to 24 hrs by broth microdilution method
Cutibacterium acnes [34] = experiment: Antibacterial activity against drug-resistant Propionibacterium acnes SW17 after 48 hrs by broth microdilution method; format: functional; in short: as §3
Cutibacterium acnes [35] = experiment: Antibacterial activity against drug-resistant Propionibacterium acnes SW101CDA after 48 hrs by broth microdilution method; format: functional; in short: as §3
[36] = tested on: Corynebacterium amycolatum; experiment: Antibacterial activity against Corynebacterium amycolatum after 48 hrs by broth microdilution method; format: functional; in short: as §2
Cutibacterium acnes [37] = experiment: Antibacterial activity against drug-resistant Propionibacterium acnes SW101T after 72 hrs; format: functional; in short: as §1
Cutibacterium acnes [38] = experiment: Antibacterial activity against drug-resistant Propionibacterium acnes SW3CD after 48 hrs by broth microdilution method; format: functional; in short: as §3
Cutibacterium acnes [39] = experiment: Antibacterial activity against drug-resistant Propionibacterium acnes P95 after 48 hrs by broth microdilution method; format: functional; in short: as §3
Cutibacterium acnes [40] = experiment: Antibacterial activity against drug-resistant Propionibacterium acnes D-04/97 after 48 hrs by broth microdilution method; format: functional; in short: as §3
Staphylococcus aureus [41] = experiment: Antibacterial activity against borderline oxacillin-resistant Staphylococcus aureus after 20 to 24 hrs by broth microdilution method
Cutibacterium acnes [42] = experiment: MBC/MIC ratio of Propionibacterium acnes GE4E; format: functional; in short: as §4
Corynebacterium jeikeium = experiment: Antibacterial activity against Corynebacterium jeikeium after 48 hrs by broth microdilution method; format: functional; in short: as §2
Cutibacterium acnes [43] = experiment: Antibacterial activity against drug-resistant Propionibacterium acnes EG13NS after 48 hrs by broth microdilution method; format: functional; in short: as §3

CC[C@H]1OC(=O)[C@H](C)[C@@H](O[C@H]2C[C@@](C)(OC)[C@@H](O)[C@H](C)O2)[C@H](C)[C@@H](O[C@@H]2O[C@H](C)C[C@H](N(C)C)[C@H]2O)[C@](C)(OC)C[C@@H](C)C(=O)[C@H](C)[C@H]2[C@H](SCCn3cnc4cccnc43)C(=O)O[C@@]21C
MBC (Cutibacterium acnes [1]): ≤ 0.06 µg/mL | MIC (Staphylococcus aureus [2]): 4.32 µg/mL (≈ 4.55 µM) | MIC [3]: 0.88 µg/mL (≈ 0.927 µM) | MIC (Cutibacterium acnes [4]): ≤ 0.06 µg/mL | MIC (Cutibacterium acnes [5]): ≤ 0.06 µg/mL | MBC (Cutibacterium acnes [6]): ≤ 0.06 µg/mL | MIC [7]: 0.12 µg/mL (≈ 0.126 µM) | MIC (Cutibacterium acnes [8]): 0.5 µg/mL (≈ 0.527 µM) | MBC (Cutibacterium acnes [9]): ≥ 256 µg/mL | MIC (Cutibacterium acnes [10]): ≤ 0.06 µg/mL | MIC (Cutibacterium acnes [11]): ≤ 0.06 µg/mL | MIC [12]: 0.08 µg/mL (≈ 0.0843 µM) | MIC (Cutibacterium acnes [13]): ≤ 0.06 µg/mL | MIC (Cutibacterium acnes [14]): 128 µg/mL (≈ 135 µM) | MIC (Cutibacterium acnes [15]): ≤ 0.06 µg/mL | MIC (Cutibacterium acnes [16]): 0.5 µg/mL (≈ 0.527 µM) | MIC (Staphylococcus aureus [17]): 4.32 µg/mL (≈ 4.55 µM) | MIC (Cutibacterium acnes [18]): 0.5 µg/mL (≈ 0.527 µM) | MIC (Cutibacterium acnes [19]): ≤ 0.06 µg/mL | MBC (Cutibacterium acnes [20]): ≤ 0.06 µg/mL | MIC (Cutibacterium acnes [21]): 4 µg/mL (≈ 4.21 µM) | MIC (Cutibacterium acnes [22]): ≥ 256 µg/mL | MIC [23]: 0.125 µg/mL (≈ 0.132 µM) | MIC (Cutibacterium acnes [24]): ≤ 0.06 µg/mL | MIC [25]: 0.88 µg/mL (≈ 0.927 µM) | MIC (Cutibacterium acnes [26]): 256 µg/mL (≈ 270 µM) | MIC (Cutibacterium acnes [27]): ≤ 0.06 µg/mL | MIC [28]: ≤ 0.06 µg/mL | MIC (Cutibacterium acnes [29]): 0.25 µg/mL (≈ 0.263 µM) | Ratio (Cutibacterium acnes [30]): >8 | MIC (Cutibacterium acnes [31]): 4 µg/mL (≈ 4.21 µM) | MIC [32]: 4.24 µg/mL (≈ 4.47 µM) | MIC (Cutibacterium acnes [33]): ≤ 0.06 µg/mL | MIC (Streptococcus pyogenes): 0.19 µg/mL (≈ 0.2 µM) | MIC (Cutibacterium acnes [34]): ≤ 0.06 µg/mL | MIC (Cutibacterium acnes [35]): 64 µg/mL (≈ 67.4 µM) | MIC [36]: 0.88 µg/mL (≈ 0.927 µM) | MBC (Cutibacterium acnes [37]): > 32 µg/mL | MIC (Cutibacterium acnes [38]): ≤ 0.06 µg/mL | MIC (Cutibacterium acnes [39]): ≤ 0.06 µg/mL | MIC (Cutibacterium acnes [40]): ≤ 0.06 µg/mL | MIC (Staphylococcus aureus [41]): 4.32 µg/mL (≈ 4.55 µM) | Ratio (Cutibacterium acnes [42]): >=2 | MIC (Corynebacterium jeikeium): 0.88 µg/mL (≈ 0.927 µM) | MIC (Cutibacterium acnes [43]): ≤ 0.06 µg/mL
